Test results taken from ChEMBL document CHEMBL2429835.
Converted amounts (≈) assume the structure as drawn. The source made the active and inactive calls. The rule behind the calls is not given here.

Assays:
[1] = test system: Acinetobacter baumannii; experiment: Antibacterial activity against Acinetobacter baumannii at 100 ug/ml by broth microdilution method; assay type: functional, organism-based
[2] = test system: Mycobacterium avium; experiment: Antimycobacterial activity against Mycobacterium avium ATCC 15769 at 100 ug/ml after 7 days by microplate Alamar blue assay; assay type: functional, organism-based
Method in brief: (§1)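 MABA in 7H12 (M. abscessus, M. bovis BCG) or 7H9 (others). Pre-dye incubation: M. abscessus 37 °C 3 days; BCG 37 °C 7 days; M. chelonae 30 °C 3 days; M. marinum 30 °C 5 days; M. avium and M. kansasii 37 °C 6 days. Then 20% Tween80 plus Alamar blue added: 4 h (abscessus), 6 days (chelonae), 1 day (others). Tested at 100 μg/mL.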

[3] = test system: Mycobacterium tuberculosis; experiment: Antimycobacterial activity against Mycobacterium tuberculosis H37Rv ATCC 27294 by microplate Alamar blue assay; assay type: functional
Method in brief: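 Strain (H37Rv or ATCC single-drug-resistant isolates) grown to late log phase in 7H9 with 0.2% glycerol, 0.05% Tween80, 10% OADC. Cells washed into PBS, passed through 8 μm filter, frozen; CFU titred on 7H11 agar. MABA MIC is the lowest concentration giving ≥90% growth inhibition versus untreated controls.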

[4] = test system: Mycobacterium marinum; experiment: Antimycobacterial activity against Mycobacterium marinum ATCC 927 after 6 days by microplate Alamar blue assay; assay type: functional; conditions: ATCC 927, 144 h
[5] = test system: Mycobacterium tuberculosis; experiment: Antimycobacterial activity against Mycobacterium tuberculosis H37Rv ATCC 27294 incubated for 10 days under low oxygen condition followed by normoxic environment for 28 hrs by low oxygen recovery assay; assay type: functional
Method in brief: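 Luciferase (luxAB) reporter strain adapted to low oxygen in a fermenter. Exposed to samples for 10 days at 37 °C under hypoxia, then 28 h normoxic at 37 °C. Luminescence read; MIC is the lowest concentration cutting luminescence by ≥90% versus untreated cultures.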

[6] = test system: Mycobacterium kansasii; experiment: Antimycobacterial activity against Mycobacterium kansasii ATCC 12478 at 100 ug/ml after 7 days by microplate Alamar blue assay; assay type: functional; method in brief: as §1
[7] = test system: Streptococcus pneumoniae; experiment: Antibacterial activity against Streptococcus pneumoniae at 100 ug/ml; assay type: functional, organism-based
Method in brief: (§2)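 Broth microdilution per NCCLS guidelines; growth read spectrophotometrically at 570 nm, except S. pneumoniae at 490 nm, which was tested with 2% HBL supplement. Compounds tested up to 100 μg/mL.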

[8] = Selectivity index, ratio of IC50 for african green monkey Vero cells to MIC90 for Mycobacterium tuberculosis H37Rv ATCC 27294 by microplate Alamar blue assay; assay type: functional
[9] = test system: Staphylococcus aureus; experiment: Antibacterial activity against Staphylococcus aureus ATCC 29213 at 100 ug/ml by broth microdilution method; assay type: functional, organism-based; method in brief: as §2
[10] = test system: Candida albicans; experiment: Antifungal activity against Candida albicans ATCC 90028 at 100 ug/ml by broth microdilution method; assay type: functional, organism-based; method in brief: as §2
[11] = test system: Mycobacteroides chelonae; experiment: Antimycobacterial activity against Mycobacterium chelonae ATCC 35752 at 100 ug/ml after 9 days by microplate Alamar blue assay; assay type: functional, organism-based; method in brief: as §1
[12] = test system: Pseudomonas aeruginosa; experiment: Antibacterial activity against Pseudomonas aeruginosa ATCC 27853 at 100 ug/ml by broth microdilution method; assay type: functional, organism-based; method in brief: as §2
[13] = test system: Mycobacteroides abscessus; experiment: Antimycobacterial activity against Mycobacterium abscessus ATCC 19977 at 100 ug/ml after 7 days by microplate Alamar blue assay; assay type: functional
[14] = test system: Escherichia coli; experiment: Antibacterial activity against Escherichia coli ATCC 25922 at 100 ug/ml by broth microdilution method; assay type: functional, organism-based; method in brief: as §2
[15] = test system: Enterococcus faecalis; experiment: Antibacterial activity against Enterococcus faecalis ATCC 29212 at 100 ug/ml by broth microdilution method; assay type: functional, organism-based; method in brief: as §2
[16] = test system: Mycolicibacterium smegmatis; experiment: Antimycobacterial activity against Mycobacterium smegmatis MC2 155 at 100 ug/ml after 3 days by microplate Alamar blue assay; assay type: functional, organism-based; conditions: str. MC2 155
Method in brief: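 MABA: 37 °C for 3 days, then Tween80 (20%) and Alamar blue added, 4 h further incubation; fluorescence read-out. Tested at 100 μg/mL.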

[17] = test system: Vero; experiment: Cytotoxicity against african green monkey Vero cells after 72 hrs by MTS-PMS assay; assay type: cell-based; conditions: Chlorocebus sabaeus
Method in brief: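 Vero cells in EMEM with 10% FBS at 37 °C, 5% CO2, diluted to 10^6 cells/mL. Exposed to 2-fold serial dilutions for 72 h at 37 °C.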

[18] = test system: Mycobacterium kansasii; experiment: Antimycobacterial activity against Mycobacterium kansasii ATCC 12478 after 7 days by microplate Alamar blue assay; assay type: functional; conditions: ATCC 12478, 168 h; method in brief: as §1
[19] = test system: Mycobacterium marinum; experiment: Antimycobacterial activity against Mycobacterium marinum ATCC 927 at 100 ug/ml after 6 days by microplate Alamar blue assay; assay type: functional, organism-based; method in brief: as §1

Structure (SMILES)	Activity [1]	Activity [2]	MIC90 [3] [µg/mL]	MIC90 [4] [µg/mL]	MIC90 [5] [µg/mL]	Activity [6]	Activity [7]	Selectivity Index [8]	Activity [9]	Activity [10]	Activity [11]	Activity [12]	Activity [13]	Activity [14]	Activity [15]	Activity [16]	IC50 [17] [µg/mL]	MIC90 [18] [µg/mL]	Activity [19]
CCOC(=O)c1c(-c2ccccc2)c2cc(Cl)ccc2oc1=O	inactive	inactive	44.7 (≈ 136 µM)	97.1 (≈ 295 µM)	37.1 (≈ 113 µM)	inactive	inactive	0.82	inactive	inactive	inactive	inactive	inactive	inactive	inactive	inactive	–	–	–
O=c1cc(-c2ccccc2)c2ccc(Cl)cc2o1	inactive	inactive	23.9 (≈ 93.1 µM)	–	21.9 (≈ 85.3 µM)	–	inactive	1.27	inactive	inactive	inactive	inactive	inactive	inactive	inactive	inactive	30.4 (≈ 118 µM)	49.3 (≈ 192 µM)	inactive
CN[C@@H]1[C@H](O[C@H]2[C@H](O[C@H]3[C@H](O)[C@@H](O)[C@H](N=C(N)N)[C@@H](O)[C@@H]3N=C(N)N)O[C@@H](C)[C@]2(O)C=O)O[C@@H](CO)[C@H](O)[C@H]1O [STREPTOMYCIN]	–	–	0.12 (≈ 0.206 µM)	–	1.07 (≈ 1.84 µM)	–	–	>833	–	–	–	–	–	–	–	–	> 100	–	–
N[C@@H]1CONC1=O [CYCLOSERINE]	–	–	6.02 (≈ 59 µM)	–	–	–	–	>17	–	–	–	–	–	–	–	–	> 100	–	–
NC[C@H]1O[C@H](O[C@H]2[C@H](O)[C@@H](O[C@H]3O[C@H](CO)[C@@H](O)[C@H](N)[C@H]3O)[C@H](N)C[C@@H]2N)[C@H](O)[C@@H](O)[C@@H]1O [KANAMYCIN]	–	–	0.65 (≈ 1.34 µM)	–	–	–	–	>154	–	–	–	–	–	–	–	–	> 100	–	–
O=[N+]([O-])c1cn2c(n1)OC[C@@H](OCc1ccc(OC(F)(F)F)cc1)C2 [PRETOMANID]	–	–	0.02 (≈ 0.0557 µM)	–	0.25 (≈ 0.696 µM)	–	–	>5000	–	–	–	–	–	–	–	–	> 100	–	–
NNC(=O)c1ccncc1 [ISONIAZID]	–	–	0.03 (≈ 0.219 µM)	–	–	–	–	–	–	–	–	–	–	–	–	–	> 100	–	–
CCOC(=O)c1c(-c2ccccc2)c2ccc(Cl)cc2oc1=O	inactive	inactive	35.9 (≈ 109 µM)	–	23.2 (≈ 70.6 µM)	inactive	inactive	1.1	inactive	inactive	inactive	inactive	inactive	inactive	inactive	inactive	39.4 (≈ 120 µM)	–	inactive
O=c1cc(-c2ccccc2)c2cc(Cl)ccc2o1	inactive	inactive	> 100	–	–	inactive	inactive	–	inactive	inactive	inactive	inactive	inactive	inactive	inactive	inactive	> 100	–	inactive
CO[C@H]1/C=C/O[C@@]2(C)Oc3c(C)c(O)c4c(O)c(c(/C=N/N5CCN(C)CC5)c(O)c4c3C2=O)NC(=O)/C(C)=C\C=C\[C@H](C)[C@H](O)[C@@H](C)[C@@H](O)[C@@H](C)[C@H](OC(C)=O)[C@@H]1C [RIFAMPIN]	–	–	0.08 (≈ 0.0972 µM)	–	< 0.05	–	–	–	–	–	–	–	–	–	–	–	> 100	–	–
